# proKLK7 act: activates the human kallikrein-7 zymogen | P49862 | purified proKLK7, EDANS-DABCYL substrate fluorescence; 100% is mature enzyme control, 0% vehicle | activation, % at 7 µM | 370,000 tested, 0.9% active | AID 652039;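 active = activation above the mean of all tested compounds plus 3 SD, computed per campaign excluding outliers beyond control limits, cut at about 13% in these data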
# Target sequence (P49862 whole entry, looked up): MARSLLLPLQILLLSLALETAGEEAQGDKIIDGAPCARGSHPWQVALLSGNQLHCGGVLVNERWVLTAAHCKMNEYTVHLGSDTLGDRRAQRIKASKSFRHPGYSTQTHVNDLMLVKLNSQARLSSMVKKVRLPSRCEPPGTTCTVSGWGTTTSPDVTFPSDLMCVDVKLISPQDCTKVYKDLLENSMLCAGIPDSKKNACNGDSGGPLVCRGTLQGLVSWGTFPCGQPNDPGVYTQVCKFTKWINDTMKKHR
# Neddylation inh: inhibitors of human cullin neddylation. P61081+Q13564. TR-FRET cullin neddylation, biochemical. calls only at 25 µM. 360,000 tested, 0.58% active. AID 651699; in the data active = inhibition above about 36%
# DDE Tn7 FP inh: inhibitors of Tn7 peptide binding to human fibrin DD(E); P02675; FP displacement of FITC-Tn7 peptide from fibrin DD(E); 0% = median of compound wells per plate; inhibition, % at 8.3 µM; 370,000 tested, 0.13% active;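 active = inhibition above the mean of compounds falling within the control limits plus 3 SD of them, cut at about 14% in these data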;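 also: 0% = plate median of compound wells and 100% = 10 µM Aha-Tn7 peptide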
#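 Assay system: human fibrin DD(E) protein / Input: 2 µM fibrin DD(E) / Benchmarks: high control of 10 µM Aha-Tn7 peptide / Measured by: fluorescence polarization of the labelled Tn7 tracer / Medium: Tris buffer with calcium and detergent, pH 7.8 / Timing: 10 min compound pre-incubation, 3 h probe incubation at room temperature / Repeats: one replicate per compound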
# DDE Tn6 FP inh: DD(E)-Tn6 binding inhibition, primary FP screen; 370,000 tested, 0.21% active; inhibition, % at 8.3 µM; Fibrin DD(E) TRITC-Tn6 fluorescence polarization displacement; P02675;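 active = inhibition above a per-campaign cutoff: mean of compounds within control limits plus 3 SD, cut at about 15% in these data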;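 also: 0% = median of all compound wells on the plate and 100% = blocking peptide control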
# MT1-MMP act inh: blocks activation of human MT1-MMP; P50281; AID 651647; 360,000 tested, 0.061% active; GFP/RFP ratio change, % at 20 µM; HT1080 RFP-PRO-GFP cells, GFP/RFP ratio fluorescence, overnight; percent of plate control window, DMSO zero;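 active = GFP/RFP ratio change of at least 30% with cell ATP level not reduced by more than half and red fluorescence within 50% of control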
#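 Material – HT1080 RFP-PRO-GFP cells · Control set – DMSO wells and RFP-L50D-GFP cells · Incubation – overnight cell settling, then overnight compound exposure, 37 °C, 5% CO2 · Compound dosing – single-point 20 µM compound, 1% DMSO · Read-out – GFP/RFP fluorescence ratio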
# SKN-1 inh: blocks SKN-1 activity in C. elegans; C. elegans VP596 Pgst-4::GFP/RFP ratio, acrylamide-induced, 24 h; inhibition, % at 21.8 µM; 360,000 tested, 0.49% active; AID 624304;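 active = interference check ratio from 0.5 to 1.5 plus GFP to RFP signal ratio inhibition reaching or exceeding a fixed threshold, cut at about 30% in these data, passing the limit was not always enough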
# Neddyl inh conf: cullin neddylation inhibition, confirmation; TR-FRET cullin neddylation biochemical assay; calls only at 25 µM; 1,800 tested, 13% active; shares compounds with Neddylation inh; AID 652217; in the data active = inhibition above about 40%;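 also: neddylation substrate is the cullin 1 ring ligase complex with SKP2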
# The depositor's hits bear a star; i = inactive; . = no result shown; + = active, no number. The list is not random: actives were taken first. Their share in the collection is about 2.2%.
SMILES,proKLK7 act,Neddylation inh,DDE Tn7 FP inh,DDE Tn6 FP inh,MT1-MMP act inh,SKN-1 inh,Neddyl inh conf
O=C(NCCO)c1ccc2c3n(nc2c1)-c1ccccc1CO3,5,+,-2,2,4,3,i
Cc1c2ccccc2nc2ccccc12,5,+,4,8,0,3,i
COc1ccc(-c2nc3ccccc3c(=O)n2O)cc1,0,i,-3,-2,-2,-1,.
O=C(CCn1nc(-c2ccccc2)c2ccccc2c1=O)N1CCN(c2ccccc2)CC1,0,i,11,-6,6,11,.
COc1ccccc1Nc1ncc(C(=O)N2CCN(Cc3ccc(OC)c(OC)c3OC)CC2)c2ccccc12,1,+,2,-7,5,-3,.
COc1cc(OC)c2cc(C(=O)N/N=C/c3cccc(OC)c3O)[nH]c2c1,-6,i,2,-19,-1,-7,.
O=C(/C=C/c1cccs1)Nc1ccncc1,1,i,-6,-2,2,0,.
CCN(CC)c1ccc(/C=C(\C#N)C(=O)NCc2ccco2)cc1,0,.,0,10,.,.,.
O=C(O)CSc1nnc(SCc2cccc3ccccc23)s1,0,i,1,-6,-4,-10,.
CC(=O)NCCc1cc2cc(C)c(C)cc2[nH]c1=O,0,i,-4,-2,5,32*,.
CCSc1nnc(-c2ccc(Cl)cc2Cl)o1,0,i,0,1,-3,67*,.
COc1ccc(NC(=O)NS(=O)(=O)c2ccc(C)cc2)cn1,2,i,48*,11,-164,-94,.
COc1ccc(-c2nn(-c3ccccc3)cc2C2CC(c3cccs3)=NN2C(=O)CCC(=O)O)cc1 (stereo unspecified),0,+,5,3,15,14,i
O=C(/C=C/Nc1ccc(F)c(F)c1)c1cccs1,-1,i,0,-6,-5,44*,.
Cc1cc2oc(=O)cc(CN3CCOCC3)c2cc1C(C)C,-1,i,9,9,-7,7,.
Cc1c(CCC(=O)NCCCn2ccnc2)c(=O)oc2cc3occ(C(C)(C)C)c3cc12,-3,+,0,-4,6,1,.
COCCCNC(=S)N(CCCO)Cc1cc2cc3c(cc2[nH]c1=O)OCCO3,1,i,3,9,-2,0,.
COc1ccc(NC(=O)c2ccc(NC(=O)C(C)C)cc2)c([N+](=O)[O-])c1,0,i,10,4,-1,6,.
Cc1cc(NC(=O)CSc2nc(C(C)C)nc3ccccc23)no1,0,i,3,1,-5,-18,.
O=C(c1ccco1)N1N=C(c2cccs2)CC1c1ccc(F)cc1 (stereo unspecified),0,+,-6,1,-2,-7,i
O=C(CSc1nnc(CNc2ccc(Cl)cc2)o1)Nc1nc2ccccc2s1,0,i,-2,8,1,2,.
COC(=O)Cc1c(C)c2ccc(OCC(C)=O)c(C)c2oc1=O,0,.,-4,-1,1,21,.
c1cncc(CNc2ncnc3ccc(-c4ccc5c(c4)OCO5)cc23)c1,-1,+,-2,-14,8,-4,i
COC(=O)c1cc(-c2ccc(OC)cc2)n[nH]1,0,i,-5,7,0,11,.
CCn1c(SCC(=O)NC2CCCCC2)nnc1-c1cc2cccc(OC)c2o1,0,i,-14,-6,2,45*,.
SMILES,proKLK7 act,Neddylation inh,DDE Tn7 FP inh,DDE Tn6 FP inh,MT1-MMP act inh,SKN-1 inh,Neddyl inh conf
O=C1CCc2cc(S(=O)(=O)N3CCN(Cc4ccc5c(c4)OCO5)CC3)ccc2N1,0,i,4,10,-4,4,.
Cc1ccc(-c2nc3cccnc3o2)cc1NC(=O)COc1ccc(Cl)cc1C,0,i,0,-6,-7,-14,.
Cc1cc(NCCO)c2ccccc2n1,1,i,7,-3,6,2,.
COCC(=O)N(C)c1nnc(-c2cnccn2)s1,32*,i,-4,4,2,4,.
CCOCCn1c2ccccc2c2nc3ccccc3nc21,-5,+,5,-3,1,16,i
COc1cc2c(cc1OC)CN(Cc1cc(=O)oc3cc(C)c(C)cc13)CC2,-6,.,-3,0,5,10,.
O=C(Nc1nccs1)c1cc2c(s1)-c1ccccc1OC2,5,.,0,-10,-7,1,.
O=C(Nc1ccccc1)N1N=C(c2cccs2)CC1c1cccs1 (stereo unspecified),1,+,-1,0,2,10,i
C#CCN1Cc2ccccc2Oc2cc(Br)ccc2S1(=O)=O,0,i,3,8,-1,17,.
CC(=O)NCC1CCCN(Cc2cn(-c3ccccc3)nc2-c2ccc3c(c2)OCO3)C1 (stereo unspecified),-1,+,5,-3,1,2,i
COc1cccc(NC(=S)N/N=C2\CC(C)(C)Oc3ccc(O)cc32)c1,-10,+,2,-1,2,13,i
O=C(CSc1ncn(-c2ccccc2)n1)N1CCc2ccccc21,1,i,-3,5,-4,6,.
CCN(CC)CCNc1c2c(c(C#N)c3nc4ccccc4n13)CCCC2,11,.,0,-5,-6,-6,.
S=c1[nH]c2nc(Cl)c(Cl)nc2[nH]1,0,+,7,7,-2,5,+
O=C(CSCc1c(Cl)cccc1Cl)NCc1ccccn1,0,i,-2,3,-6,-12,.
Cc1cc(C)cc(Cn2c3ccc(NC(=S)NC4CCCCC4)cc3c(=O)n2C)c1,-22,.,-3,5,3,22,.
COc1cc(/C=C2/SC(=S)N(CC3CCCO3)C2=O)ccc1O (stereo unspecified),0,i,-6,-8,-31,8,.
COC(=O)CSc1nc2c(c(=O)n(C)c(=O)n2C)n1CCC(C)C,0,i,-3,-3,1,-20,.
CCN1C(=O)CCN(C2CCCC2)c2nc(Nc3ccc(C(=O)NC4CCN(C)CC4)cc3OC)ncc21,0,+,3,-13,19,6,i
